Rows were chosen to be rich in hits. Some 4.7% of all compounds tested hit in one or more screens of this group.
MC4R antag cAMP = MC4R antagonists of cAMP signaling, primary screen, cell-based, TR-FRET, antagonist arm of biased-ligand search; Melanocortin receptor 4 (Homo sapiens), P32245; MC4R-expressing cells, MTII-stimulated cAMP, LANCE TR-FRET; inhibition, % at 6.5 µM; 360,000 compounds, 0.48% hits;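 active means inhibition above its plate's cutoff, the mean of tested wells on that plate plus 3 SD, cut at about 29% in these data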;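 further: 0% = Melanotan II alone and 100% = Melanotan II plus saturating MCL0020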
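Assay system: human MC4R-expressing U2OS cells; reagent: Melanotan II stimulation of cells; dosing: 6.5 µM single dose; timing: compound 30 min, challenge 1 h, detection 1 h; signal: TR-FRET cAMP assay; replicates: one well per compound, no replicates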
GAA850 FXN act = FXN promoter activators, primary screen, cell-based, luciferase luminescence, HEK293 lucGAA850; HEK293 lucGAA850 FXN promoter luciferase reporter, 24 h; percent of 10 µM SAHA response; activation, % at 6 µM; 360,000 compounds, 0.56% hits; AID 540364, 2011;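 active means activation above the average of all compounds screened plus 3 SD, cutoff fixed separately per campaign, cut at about 7.5% in these data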;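 further: 0% = DMSO wells and 100% = 10 µM SAHA wells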
MC4R barr agon = MC4R agonists recruiting beta-arrestin, primary screen, cell-based, luminescence, agonist arm of biased-ligand search | U2OS MC4R beta-arrestin complementation; percent of melanotan II response, DMSO zero | activation, % at 8.9 µM | 360,000 compounds, 0.98% hits;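 active means activation above a per-plate cutoff, the mean activation of sample wells on that plate plus 3 SD, cut at about 8% in these data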
AHR activator = AHR activators, primary screen, cell-based, luminescence, luciferase reporter, human; Aryl hydrocarbon receptor (Homo sapiens), P35869; AHR-responsive luciferase reporter cells; activation, % at 5 µM; 320,000 compounds, 2.5% hits; AID 2796, 2010; in the data active means activation above about 47%;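 further: 0% = vehicle wells and 100% = reference agonist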
Target sequence (P35869 whole entry, looked up): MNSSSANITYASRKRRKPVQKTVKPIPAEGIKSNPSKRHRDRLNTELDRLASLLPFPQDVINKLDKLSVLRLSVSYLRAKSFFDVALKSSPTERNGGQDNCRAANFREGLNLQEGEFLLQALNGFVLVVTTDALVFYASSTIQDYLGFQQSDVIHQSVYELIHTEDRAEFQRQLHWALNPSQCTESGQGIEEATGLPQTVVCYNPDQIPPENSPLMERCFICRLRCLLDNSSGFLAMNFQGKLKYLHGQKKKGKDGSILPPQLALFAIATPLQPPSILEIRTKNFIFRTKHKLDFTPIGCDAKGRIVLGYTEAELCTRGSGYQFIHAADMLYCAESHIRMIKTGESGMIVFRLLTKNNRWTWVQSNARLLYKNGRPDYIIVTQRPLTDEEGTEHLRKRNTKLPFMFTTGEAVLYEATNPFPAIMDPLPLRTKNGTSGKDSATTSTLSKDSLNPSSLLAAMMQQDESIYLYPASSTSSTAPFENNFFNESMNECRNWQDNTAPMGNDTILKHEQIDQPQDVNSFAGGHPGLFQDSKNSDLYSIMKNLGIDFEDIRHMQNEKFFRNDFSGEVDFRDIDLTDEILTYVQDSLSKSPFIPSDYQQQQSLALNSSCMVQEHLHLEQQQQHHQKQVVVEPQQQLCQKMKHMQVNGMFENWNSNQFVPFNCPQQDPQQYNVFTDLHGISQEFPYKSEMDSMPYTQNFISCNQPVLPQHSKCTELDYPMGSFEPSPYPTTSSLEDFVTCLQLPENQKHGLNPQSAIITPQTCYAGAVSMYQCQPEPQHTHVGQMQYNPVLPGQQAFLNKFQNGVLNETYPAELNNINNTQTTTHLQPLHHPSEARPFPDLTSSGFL
HTR2A ag = mouse Htr2a agonists via beta-arrestin recruitment, primary screen, cell-based, luminescence | 5-hydroxytryptamine receptor 2A (Mus musculus), P35363 | CHO-K1 mHTR2A beta-arrestin complementation; percent of 30 µM serotonin response | activation, % at 7.6 µM | 360,000 compounds, 0.66% hits;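 active means activation above a run cutoff, the mean activation of all tested compounds plus 3 SD, cut at about 14% in these data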;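 further: 0% = plate median of compound wells and 100% = 30 µM serotonin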
AHR act confirm = AHR activators, confirmation, cell-based, luminescence, luciferase reporter, human | shares compounds with AHR activator | human cells, AHR-responsive luciferase reporter | activation, % at 9 µM | 2,300 compounds, 87% hits | AID 2845, 2010; in the data active means activation above about 49%;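 further: HepG2 hepatoma cells carrying a DRE-driven firefly luciferase reporter; 0% = vehicle wells and 100% = reference agonist wells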
PXR act counter = human PXR activators, counter-screen for AHR activator project, cell-based, luciferase luminescence | shares compounds with AHR activator | cell-based PXR reporter | activation, % at 11.6 µM | 2,300 compounds, 88% hits | AID 434939, 2010; in the data active means activation above about 11%;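 further: human hepatoma DPX-2 cells expressing full-length human PXR; 0% = DMSO and 100% = reference agonist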
An asterisk follows results filed as active; x = not tested or not shown.

SMILES | MC4R antag cAMP | GAA850 FXN act | MC4R barr agon | AHR activator | HTR2A ag | AHR act confirm | PXR act counter
CC(C)CSc1nnc2c(n1)[nH]c1ccccc12 | 3 | 3 | 0 | 26 | 2 | x | x
COc1ccccc1NC(=O)c1sc2nc(-c3ccco3)ccc2c1N | 14 | 2 | -1 | 106* | 0 | 95* | 21*
Cc1c(C(=O)/C=C/c2cccs2)oc2ccc(F)cc12 | 4 | 2 | -2 | 81* | -4 | 103* | 76*
Cc1cc(C)cc(NC(=S)NCc2ccc3[nH]c4c(c3c2)CCCC4)c1 | 10 | -2 | 1 | 22 | -2 | x | x
Cc1cc(NC(=O)CSc2nc3c([nH]c4ccccc43)c(=O)n2-c2ccccc2F)no1 | 4 | -1 | -6 | 90* | -8 | 70* | 164*
CCOC(=O)c1ccc2c(c1)nc(-c1ccc(F)cc1)c1nccn12 | -6 | 0 | -1 | 85* | 4 | 99* | 24*
COCCNC(=S)N/N=C/c1ccc([N+](=O)[O-])cc1 | -1 | 0 | 0 | 12 | -2 | x | x
O=S(=O)(Cc1ccccc1)N1CCc2ccccc2C1 | 7 | 0 | 0 | 15 | -1 | x | x
CC(=O)c1cccc(-c2ccnc3c2CC(C(=O)Nc2cccc(NS(C)(=O)=O)c2)O3)c1 (stereo not given) | 2 | -1 | -1 | x | 1 | x | x
Nc1cccc(N=[N+]([O-])c2cccc(N)c2)c1 | 7 | 1 | -2 | x | -4 | x | x
Cc1cccc(NC(=O)C(C)Sc2nc3nc(C)cc(C)n3n2)c1 (stereo not given) | 8 | 1 | -2 | 0 | -5 | x | x
O=C(Nc1cccc(Cl)c1)N1CCc2ccccc2C1 | 6 | 6 | 0 | 114* | 2 | 118* | 30*
Cc1ccccc1-c1cc2nc(NCc3ccccc3F)n(C)c(=O)c2s1 | 1 | 1 | 6 | x | -3 | x | x
[O-][n+]1c2ccccc2c2n1CCN1CCOC21c1ccc(Cl)cc1 (stereo not given) | 3 | 2 | -1 | 80* | 12 | 118* | 65*
COC(=O)c1ccc(C)c(NC(=O)CCCN2C(=O)NC(C)(C)C2=O)c1 | -7 | 1 | -3 | -1 | 10 | x | x
Cc1cccc(-c2ccc3[nH]c4c(c3c2)CCN2C[C@H]3[C@H](C)ON(C)[C@H]3C[C@@H]42)c1 | -5 | -2 | 1 | x | 8 | x | x
O=C(CSc1ncccn1)N1CCN(S(=O)(=O)c2ccccc2)CC1 | 8 | 0 | 1 | 2 | 2 | x | x
CNC(=S)N/N=C1\C(=O)c2cccc3cccc1c23 | 17 | 2 | 2 | 90* | 10 | 114* | 39*
CCOc1ccc(-c2cccc(NC(=O)c3cccs3)c2)nn1 | 7 | 2 | -2 | 33 | 9 | x | x
CC1CN(c2ccc([N+](=O)[O-])c(NCCOc3ccc(Cl)cc3)c2)CC(C)N1 (stereo not given) | -10 | 0 | 1 | x | 2 | x | x
Cc1ccc(Nc2nc(N)nc(-c3oc4ccccc4c3C)n2)cc1 | -29 | 3 | 2 | 104* | 1 | -7 | 85*
CCc1ccc(CNC(=O)c2ccc(OC3CCN(C(=O)COC)CC3)cc2)nc1 | 0 | 2 | -3 | x | -3 | x | x
CCOC(=O)c1ccccc1NC(=O)c1cc(S(=O)(=O)N2CCOCC2)ccc1F | -25 | 0 | -1 | -2 | -4 | x | x
Clc1ccccc1Nc1nc(-c2cccnc2)cs1 | 18 | 6 | 0 | 114* | -2 | 129* | 16*
COc1ccc(Br)cc1C(=O)Nc1cc(C)cc(C)c1 | -6 | -1 | 2 | 113* | -4 | 100* | 18*
c1ccc2c(c1)CCN(c1nc3cc4c(cc3s1)OCO4)C2 | 1 | 4 | -1 | 103* | -5 | 45 | 35*
Nc1c(Cl)cc(-c2csc(NCCc3nc4cc(Cl)c(Cl)cc4n3CCCO)n2)cc1Cl | 11 | 1 | -1 | 131* | -7 | 113* | 82*
O=C(Nc1ccc(Cl)cn1)c1ccccc1[N+](=O)[O-] | 0 | 1 | 1 | 13 | -1 | x | x
O=C(NC(=S)N1CCCc2ccccc21)c1ccc(Br)cc1 | 5 | 4 | -1 | 88* | -7 | 84* | 20*
